Source: ChEMBL document CHEMBL1212777, “Novel VIM metallo-beta-lactamase variant from clinical isolates of Enterobacteriaceae from Algeria” (2010)
Values after ≈ are worked out from the molar mass of the structure shown.

Experiments:
Type in all cases: functional
Klebsiella pneumoniae [1] = assay: Antimicrobial activity against Klebsiella pneumoniae 6828 strain expressing beta-lactamase VIM-19 by microdilution method in presence of 0.4 mM EDTA
Method in brief: (§1)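 Clinical isolates from intensive care patients. MICs by dilution on Mueller-Hinton agar, inoculum 10^4 CFU per spot, read after growth and interpreted by CA-SFM guidelines. Where the line names an inhibitor, it was held at a fixed level: clavulanic acid 2 μg/ml, tazobactam 4 μg/ml, or EDTA 0.4 mM.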

Klebsiella pneumoniae [2] = assay: Antimicrobial activity against Klebsiella pneumoniae 2878 strain expressing beta-lactamase VIM-19 […] in presence of 0.4 mM EDTA
Escherichia coli [3] = assay: Antimicrobial activity against Escherichia coli DH5alpha harbouring plasmid BK-VIM-19 expressing beta-lactamase VIM-19 by microdilution method in presence of 0.4 mM EDTA
Method in brief: (§2)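 MIC by dilution on Mueller-Hinton agar, inoculum 10^4 CFU per spot, interpreted by CA-SFM guidelines. Inhibitor combinations where tested: clavulanic acid 2 μg/ml, tazobactam 4 μg/ml, EDTA 0.4 mM. Transconjugants came from rifampin-resistant E. coli C600 selected on rifampin 300 μg/ml plus cefotaxime 0.5 μg/ml. Transformants came from electroporation into E. coli DH5α selected on cefotaxime 0.5 μg/ml.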

Escherichia coli [4] = assay: Antimicrobial activity against Escherichia coli harbouring plasmid BK-CMV expressing beta-lactamase VIM-19 by microdilution method; method in brief: as §2
Escherichia coli [5] = assay: Antimicrobial activity against Escherichia coli C600 2878 transconjugate expressing beta-lactamase VIM-19 by microdilution method; method in brief: as §2
Escherichia coli [6] = assay: Antimicrobial activity against Escherichia coli 138 expressing beta-lactamase VIM-19 by microdilution method in presence of 0.4 mM EDTA; method in brief: as §2
Escherichia coli [7] = assay: Antimicrobial activity against Escherichia coli DH5alpha 2878 transformant expressing beta-lactamase VIM-19 by microdilution method; method in brief: as §2
Escherichia coli [8] = assay: Antimicrobial activity against Escherichia coli 2603 strain expressing beta-lactamase VIM-19 by microdilution method; method in brief: as §1
Escherichia coli [9] = assay: Antimicrobial activity against Escherichia coli harbouring plasmidBK-CMV expressing beta-lactamase VIM-19 […] in presence of 0.4 mM EDTA
Escherichia coli [10] = assay: Antimicrobial activity against Escherichia coli 2603 strain expressing beta-lactamase VIM-19 by microdilution method in presence of 0.4 mM EDTA; method in brief: as §1
Escherichia coli [11] = assay: Antimicrobial activity against Escherichia coli DH5alpha harbouring plasmid BK-VIM-19 expressing beta-lactamase VIM-19 by microdilution method; method in brief: as §2
Providencia stuartii [12] = assay: Antimicrobial activity against Providencia stuartii 6858 strain expressing beta-lactamase VIM-19 by microdilution method; method in brief: as §1
Providencia stuartii [13] = assay: Antimicrobial activity against Providencia stuartii 6858 strain expressing beta-lactamase VIM-19 by microdilution method in presence of 0.4 mM EDTA; method in brief: as §1
Klebsiella pneumoniae [14] = assay: Antimicrobial activity against Klebsiella pneumoniae 6828 strain expressing beta-lactamase VIM-19 by microdilution method; method in brief: as §1
Klebsiella pneumoniae [15] = assay: Antimicrobial activity against Klebsiella pneumoniae 2878 strain expressing beta-lactamase VIM-19 by microdilution method; method in brief: as §1
Escherichia coli [16] = assay: Antimicrobial activity against Escherichia coli 138 expressing beta-lactamase VIM-19 by microdilution method; method in brief: as §1
Escherichia coli [17] = assay: Antimicrobial activity against Escherichia coli C600 2878 transconjugate expressing beta-lactamase VIM-19 by microdilution method in presence of 0.4 mM EDTA
Method in brief: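 Rifampin-resistant E. coli C600 recipient mated with the clinical strain. Transconjugants were selected on agar with rifampin 300 μg/ml plus cefotaxime 0.5 μg/ml. MICs by dilution on Mueller-Hinton agar, inoculum 10^4 CFU per spot, CA-SFM interpretation. Inhibitor at a fixed level: clavulanic acid 2 μg/ml or EDTA 0.4 mM.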

Escherichia coli [18] = assay: Antimicrobial activity against Escherichia coli DH5alpha 2878 transformant expressing beta-lactamase VIM-19 by microdilution method in presence of 0.4 mM EDTA; method in brief: as §2

| Structure (SMILES) | MIC (Klebsiella pneumoniae [1]) [µg/mL] | MIC (Klebsiella pneumoniae [2]) [µg/mL] | MIC (Escherichia coli [3]) [µg/mL] | MIC (Escherichia coli [4]) [µg/mL] | MIC (Escherichia coli [5]) [µg/mL] | MIC (Escherichia coli [6]) [µg/mL] | MIC (Escherichia coli [7]) [µg/mL] | MIC (Escherichia coli [8]) [µg/mL] | MIC (Escherichia coli [9]) [µg/mL] | MIC (Escherichia coli [10]) [µg/mL] | MIC (Escherichia coli [11]) [µg/mL] | MIC (Providencia stuartii [12]) [µg/mL] | MIC (Providencia stuartii [13]) [µg/mL] | MIC (Klebsiella pneumoniae [14]) [µg/mL] | MIC (Klebsiella pneumoniae [15]) [µg/mL] | MIC (Escherichia coli [16]) [µg/mL] | MIC (Escherichia coli [17]) [µg/mL] | MIC (Escherichia coli [18]) [µg/mL] |
| --- | --- | --- | --- | --- | --- | --- | --- | --- | --- | --- | --- | --- | --- | --- | --- | --- | --- | --- |
| C[C@@H](O)[C@H]1C(=O)N2C(C(=O)O)=C(S[C@@H]3CN[C@H](C(=O)Nc4cccc(C(=O)O)c4)C3)[C@H](C)[C@H]12 | < 0.12 | 0.25 | < 0.12 | < 0.12 | 1 (≈ 2.1 µM) | 0.25 | 8 (≈ 16.8 µM) | 16 (≈ 33.6 µM) | < 0.12 | < 0.12 | 4 (≈ 8.41 µM) | 32 (≈ 67.3 µM) | < 0.12 | 16 (≈ 33.6 µM) | 64 (≈ 135 µM) | 32 (≈ 67.3 µM) | < 0.12 | < 0.12 |
| CO/N=C(\C(=O)N[C@@H]1C(=O)N2C(C(=O)[O-])=C(C[N+]3(C)CCCC3)CS[C@H]12)c1csc(N)n1 |  |  |  | < 0.12 |  |  | 4 (≈ 8.32 µM) | 4 (≈ 8.32 µM) |  |  |  | 2 (≈ 4.16 µM) |  | 4 (≈ 8.32 µM) | 64 (≈ 133 µM) | 64 (≈ 133 µM) |  |  |
| C[C@H]1[C@H](NC(=O)/C(=N\OC(C)(C)C(=O)O)c2csc(N)n2)C(=O)N1S(=O)(=O)O [AZTREONAM] | 8 | 16 |  |  |  | 128 | 16 (≈ 36.7 µM) | 64 (≈ 147 µM) |  | 64 |  | 2 (≈ 4.59 µM) |  | 8 (≈ 18.4 µM) | 16 (≈ 36.7 µM) | 128 (≈ 294 µM) | 4 | 16 |
| CO/N=C(\C(=O)N[C@@H]1C(=O)N2C(C(=O)O)=C(COC(C)=O)CS[C@H]12)c1csc(N)n1 [CEFOTAXIME] | 4 | 4 | 0.06 | 0.06 (≈ 0.132 µM) | 64 (≈ 141 µM) | 32 | 256 (≈ 562 µM) | 256 (≈ 562 µM) | 0.06 | 4 | 128 (≈ 281 µM) | 128 (≈ 281 µM) | 2 | 128 (≈ 281 µM) | 256 (≈ 562 µM) | 512 (≈ 1120 µM) | 1 | 1 |
| CO[C@@]1(NC(=O)Cc2cccs2)C(=O)N2C(C(=O)O)=C(COC(N)=O)CS[C@@H]21 [CEFOXITIN] |  |  |  | 4 (≈ 9.36 µM) | 128 (≈ 299 µM) |  | 256 (≈ 599 µM) | 512 (≈ 1200 µM) |  |  | 128 (≈ 299 µM) | 128 (≈ 299 µM) |  | 128 (≈ 299 µM) | 512 (≈ 1200 µM) | 512 (≈ 1200 µM) |  |  |
| CC(C)(O/N=C(\C(=O)N[C@@H]1C(=O)N2C(C(=O)[O-])=C(C[n+]3ccccc3)CS[C@H]12)c1csc(N)n1)C(=O)O [CEFTAZIDIME] | 8 | 8 | 0.12 | 0.12 (≈ 0.22 µM) | 32 (≈ 58.5 µM) | 128 | 128 (≈ 234 µM) | 128 (≈ 234 µM) | 0.12 | 16 | 32 (≈ 58.5 µM) | 64 (≈ 117 µM) | 4 | 64 (≈ 117 µM) | 128 (≈ 234 µM) | 512 (≈ 937 µM) |  | 8 |
| CO/N=C(\C(=O)N[C@@H]1C(=O)N2C(C(=O)O)=C(COC(N)=O)CS[C@H]12)c1ccco1 [CEFUROXIME] |  |  |  | 4 (≈ 9.43 µM) | 512 (≈ 1210 µM) |  | 1020 (≈ 2410 µM) | > 1020 |  |  | 1020 (≈ 2410 µM) | 1020 (≈ 2410 µM) |  | 1020 (≈ 2410 µM) | 1020 (≈ 2410 µM) | > 1020 |  |  |
| CC(=O)OCC1=C(C(=O)O)N2C(=O)[C@@H](NC(=O)Cc3cccs3)[C@H]2SC1 [CEPHALOTHIN] |  |  |  | 4 (≈ 10.1 µM) | 1020 (≈ 2580 µM) |  | 2050 (≈ 5170 µM) | 2050 (≈ 5170 µM) |  |  | 1020 (≈ 2580 µM) | > 2050 |  | 2050 (≈ 5170 µM) | > 2050 | > 2050 |  |  |
| C[C@@H](O)[C@H]1C(=O)N2C(C(=O)O)=C(SCCNC=N)C[C@H]12 [IMIPENEM ANHYDROUS] | < 0.12 | 0.5 | < 0.12 |  | 4 (≈ 13.4 µM) | 0.5 | 8 (≈ 26.7 µM) | 16 (≈ 53.4 µM) | < 0.12 | 0.25 | 16 (≈ 53.4 µM) | 16 (≈ 53.4 µM) | 0.5 | 4 (≈ 13.4 µM) | 64 (≈ 214 µM) | 32 (≈ 107 µM) | < 0.12 | < 0.12 |
| C[C@@H](O)[C@H]1C(=O)N2C(C(=O)O)=C(S[C@@H]3CN[C@H](C(=O)N(C)C)C3)[C@H](C)[C@H]12 [MEROPENEM] | < 0.12 | < 0.12 | < 0.12 | < 0.12 | 1 (≈ 2.61 µM) | < 0.12 | 8 (≈ 20.9 µM) | 8 (≈ 20.9 µM) | < 0.12 | < 0.12 | 8 (≈ 20.9 µM) | 8 (≈ 20.9 µM) | < 0.12 | 4 (≈ 10.4 µM) | 32 (≈ 83.4 µM) | 16 (≈ 41.7 µM) | < 0.12 | < 0.12 |
| CC1(C)S[C@@H]2[C@H](NC(=O)[C@H](C(=O)O)c3ccsc3)C(=O)N2[C@H]1C(=O)O [TICARCILLIN] |  |  |  | 2 (≈ 5.2 µM) | > 2050 |  | > 2050 | > 2050 |  |  | > 2050 | > 2050 |  | > 2050 | > 2050 | > 2050 |  |  |
